Results on 19 compounds are retold here after ChEMBL document CHEMBL3580634, “Discovery of a high affinity and selective pyridine analog as a potential positron emission tomography imaging agent for cannabinoid type 2 receptor” (J Med Chem, 2015).

Data set [1] has as its target T1, Cannabinoid receptor 2 (Homo sapiens, UniProt P34972). As to the kind of experiment: Displacement of [3H]CP-55,940 from human CB2 receptor expressed in CHO cell membranes. In a few lines:
(§1)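 Membranes from CHO cells expressing human or murine CB2 were incubated with [3H]CP-55,940 in 50 mM Tris, 5 mM MgCl2, 2.5 mM EGTA, 0.1% fatty-acid-free BSA, pH 7.4, 1 h at 30 °C with shaking. Reaction stopped by filtration through PEI-coated GF/B. Ki from nonlinear regression using saturation-derived Kd. Ten concentrations in triplicate.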
A general note: Loss of bound radioactivity is the signal in a displacement assay; it reports binding, not function.

In another data set the test system is CHO. As to the kind of experiment: Selectivity index, ratio of EC50 for human CB1 receptor expressed in CHO cells to EC50 for human CB2 receptor expressed in CHO cells. Format: cell-based.
The target of data set [2] is Cannabinoid receptor 2 (Mus musculus, UniProt P47936). Put plainly: Displacement of [3H]CP-55,940 from mouse CB2 receptor expressed in CHO cell membranes. In a few lines: as §1
Sequence of Cannabinoid receptor 2 (Mus musculus, UniProt P47936) (P47936 whole entry): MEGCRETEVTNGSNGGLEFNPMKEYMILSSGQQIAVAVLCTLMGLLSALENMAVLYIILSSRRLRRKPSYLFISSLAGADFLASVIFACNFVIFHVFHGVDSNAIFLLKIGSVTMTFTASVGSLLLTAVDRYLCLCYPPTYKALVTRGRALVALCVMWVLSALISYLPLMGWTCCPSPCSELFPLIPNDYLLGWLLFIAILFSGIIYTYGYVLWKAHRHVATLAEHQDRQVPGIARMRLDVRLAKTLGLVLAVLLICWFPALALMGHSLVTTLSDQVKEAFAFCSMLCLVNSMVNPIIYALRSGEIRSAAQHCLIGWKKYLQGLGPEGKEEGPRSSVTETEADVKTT
A further data set addresses Cannabinoid receptor 1 (Homo sapiens, UniProt P21554). As to the kind of experiment: Activity at human CB1 receptor expressed in CHO cells assessed as cAMP accumulation incubated for 30 mins by time-resolved FRET assay. Type of data set: functional, cell-based. In a few lines:
(§2)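 CHO cells expressing human CB1 or CB2 were seeded 1 day before in DMEM/HT supplement/10% FCS. Medium was replaced with Krebs Ringer bicarbonate buffer containing 1 mM IBMX, 30 min at 30 °C, then compound added for 30 min at 30 °C. cAMP was read by time-resolved FRET (cAMP-Nano-TRF kit) against a standard curve from 10 μM to 0.13 nM. Ten concentrations in triplicate, single experiment.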

The target of data set [3] is T1, Cannabinoid receptor 2. Put plainly: Activity at human CB2 receptor expressed in CHO cells assessed as cAMP accumulation incubated for 30 mins by time-resolved FRET assay. Type of data set: functional, cell-based. The gist of the method:
as §2
Background: Cyclic AMP is a second messenger, typically raised through Gs and lowered through Gi signalling.

Data set [4] can be described thus: Lipophilicity, log D of the compound in n-octanol/phosphate buffer pH 7.4 by shake flask method. Type of data set: physicochemical.
Data set [5] in a line: Substrate activity at P-gp (unknown origin). Type of data set: ADME. The following applies: human.

Sequence of Cannabinoid receptor 1 (P21554 whole entry, looked up): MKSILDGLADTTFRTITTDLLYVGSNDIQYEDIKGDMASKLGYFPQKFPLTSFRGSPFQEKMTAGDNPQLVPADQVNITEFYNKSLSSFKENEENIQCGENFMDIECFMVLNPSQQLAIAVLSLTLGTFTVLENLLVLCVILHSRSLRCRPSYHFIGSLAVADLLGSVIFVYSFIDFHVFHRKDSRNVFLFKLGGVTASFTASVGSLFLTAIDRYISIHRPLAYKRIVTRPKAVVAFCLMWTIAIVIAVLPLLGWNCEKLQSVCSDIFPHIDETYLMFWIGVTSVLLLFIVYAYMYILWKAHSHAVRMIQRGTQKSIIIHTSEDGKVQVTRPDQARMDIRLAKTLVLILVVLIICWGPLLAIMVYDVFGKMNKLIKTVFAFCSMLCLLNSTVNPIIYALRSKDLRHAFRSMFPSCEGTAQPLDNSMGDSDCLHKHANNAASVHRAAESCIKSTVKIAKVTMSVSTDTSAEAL
T1 sequence (P34972 whole entry): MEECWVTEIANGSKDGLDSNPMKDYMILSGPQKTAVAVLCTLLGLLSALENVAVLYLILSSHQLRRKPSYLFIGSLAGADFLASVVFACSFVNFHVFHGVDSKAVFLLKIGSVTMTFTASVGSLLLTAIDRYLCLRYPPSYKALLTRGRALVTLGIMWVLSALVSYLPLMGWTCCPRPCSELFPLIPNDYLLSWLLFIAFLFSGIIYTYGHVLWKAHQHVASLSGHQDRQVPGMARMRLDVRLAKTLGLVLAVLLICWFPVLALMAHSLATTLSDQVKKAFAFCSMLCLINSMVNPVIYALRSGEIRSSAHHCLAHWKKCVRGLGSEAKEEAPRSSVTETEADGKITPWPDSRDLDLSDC

With `CCOC(=O)C(CC)(CC)NC(=O)c1ccc(N2CC(OC)C2)c(OCC2CC2)n1`, the Ki stood at 2.5 nM on Cannabinoid receptor 2 [1] and 1.8 nM on Cannabinoid receptor 2 [2]. Moreover, the Ratio EC50 in the data set on CHO was > 1000; with CHO (tested as the 11C-labelled form) it was 150. Moreover, the values for the EC50 on Cannabinoid receptor 1 and on Cannabinoid receptor 2 [3] were > 10000 nM and 4.4 nM, respectively.
For `CC(C)(Cc1nnc(-c2ccc(F)cc2)o1)NC(=O)c1ccc(N2CC(F)(F)C2)c(OCC2CC2)n1`, the values for the Ki on Cannabinoid receptor 2 [1] and on Cannabinoid receptor 2 [2] were 3030 nM and 1050 nM, respectively. Also, the EC50 at Cannabinoid receptor 1 was > 10000 nM.
With `CCC(CC)(NC(=O)c1ccc(N2CC(OC)C2)c(OCC2CC2)n1)C(=O)N1CC(F)C1`, the values for the Ki at Cannabinoid receptor 2 [1] and on Cannabinoid receptor 2 [2] were 18.3 nM and 6.9 nM, respectively. In addition, the Ratio EC50 in the data set with CHO was > 1000. The logD in data set [4] was 3.25. Besides, the EC50 was > 10000 nM at Cannabinoid receptor 1 and 4.4 nM on Cannabinoid receptor 2 [3]. Besides, the outcome in data set [5] was Active.
As to `CCC(CC)(NC(=O)c1ccc(N2CC(OC)C2)c(OCC2CC2)n1)C(=O)NCCF`, the Ki is 902 nM at Cannabinoid receptor 2 [1] and 421 nM on Cannabinoid receptor 2 [2]. In data set [4], the logD is 3.43. Moreover, the values for the EC50 on Cannabinoid receptor 1 and at Cannabinoid receptor 2 [3] were > 10000 nM and 281 nM, respectively.
Consider `CC(C)(NC(=O)c1ccc(N2CC(F)(F)C2)c(OCC2CC2)n1)c1nnc(-c2cccnc2)o1`, for which the Ki on Cannabinoid receptor 2 [1] and at Cannabinoid receptor 2 [2] was > 10000 nM throughout. For the same compound, the EC50 is > 10000 nM at Cannabinoid receptor 1 and 396 nM at Cannabinoid receptor 2 [3].
With `CCOC(=O)C(CC)(CC)NC(=O)c1ccc(C2CCCC2)c(OCC2CC2)n1`, the Ki was found to be 16.2 nM on Cannabinoid receptor 2 [1] and 38.5 nM on Cannabinoid receptor 2 [2]. Further, the EC50 at Cannabinoid receptor 1 was > 10000 nM; at Cannabinoid receptor 2 [3], 2.9 nM.
`CC(C)(NC(=O)c1ccc(N2CC(F)(F)C2)c(OCC2CC2)n1)c1nnc(C2CC2)o1`: the Ki on Cannabinoid receptor 2 [1] and on Cannabinoid receptor 2 [2] was > 10000 nM throughout. Besides, the EC50 at Cannabinoid receptor 1 and at Cannabinoid receptor 2 [3] was > 10000 nM in each case.
For the compound `COC1CN(c2ccc(C(=O)NC(C)(C)Cc3nnc(-c4ccc(F)cc4)o3)nc2OCC2CC2)C1`, the Ki on Cannabinoid receptor 2 [1] turned out to be 466 nM; on Cannabinoid receptor 2 [2] it was 504 nM. The values for the EC50 on Cannabinoid receptor 1 and on Cannabinoid receptor 2 [3] were > 10000 nM and 1810 nM, respectively.
For `COC1CN(c2ccc(C(=O)NC3(CC(N)=O)COC3)nc2OCC2CC2)C1`, the Ki was 1020 nM on Cannabinoid receptor 2 [1] and 3110 nM at Cannabinoid receptor 2 [2]. In data set [4], this compound displayed a logD of 1.7. For the same compound, on Cannabinoid receptor 1, the EC50 was > 10000 nM.
As for `CC(C)(Cc1nnc(-c2ccc(F)cc2)o1)NC(=O)c1ccc(C2CCCC2)c(OCC2CC2)n1`, the results for the Ki on Cannabinoid receptor 2 [1] and at Cannabinoid receptor 2 [2] were 416 nM and 403 nM, respectively. Also, on Cannabinoid receptor 1, the EC50 was > 10000 nM.
Taken in the same sequence, the figures for `COC1CN(c2ccc(C(=O)NCC3(O)CCCCC3)nc2OCC2CC2)C1` were 2870 nM, 2230 nM and > 10000 nM.
With `CCC(CC)(NC(=O)c1ccc(N2CC(OC)C2)c(OCC2CC2)n1)C(=O)NCCCF`, the Ki worked out at 2060 nM on Cannabinoid receptor 2 [1] and 5260 nM on Cannabinoid receptor 2 [2]. The same compound gave a logD in data set [4] of 3.67. Moreover, the EC50 at Cannabinoid receptor 1 is > 10000 nM.
Taken in the same sequence, the figures for `CCC(CC)(NC(=O)c1ccc(N2CC(OC)C2)c(OCC2CC2)n1)C(=O)NC` were 170 nM, 60.4 nM, 3.18 and > 10000 nM.
On to `CCOCCOCC(C)(C)c1cc(NC(=O)c2ccc(C3CCCC3)c(OCC3CC3)n2)on1`, for which the Ki turned out to be 264 nM at Cannabinoid receptor 2 [1] and 11.7 nM at Cannabinoid receptor 2 [2]. The EC50 on Cannabinoid receptor 1 was > 10000 nM.
In the case of `COC1CN(c2ccc(C(=O)NC(C)(C)Cc3nnc(C4CCC4)o3)nc2OCC2CC2)C1`, the logD in data set [4] came to 3.37. Further, the EC50 at Cannabinoid receptor 1 is > 10000 nM; on Cannabinoid receptor 2 [3], 4010 nM.
Turning to `CC(C)(NC(=O)c1ccc(N2CC(F)(F)C2)c(OCC2CC2)n1)c1nnc(-c2ccccc2)o1`, the Ki on Cannabinoid receptor 2 [1] is 3960 nM; at Cannabinoid receptor 2 [2], > 10000 nM. The EC50 on Cannabinoid receptor 1 and on Cannabinoid receptor 2 [3] was > 10000 nM throughout.
With `CCC(CC)(NC(=O)c1ccc(N2CC(F)(F)C2)c(OCC2CC2)n1)C(=O)NCCF`, the Ki came to 774 nM on Cannabinoid receptor 2 [1] and 403 nM on Cannabinoid receptor 2 [2]. Moreover, the figures for the EC50 at Cannabinoid receptor 1 and on Cannabinoid receptor 2 [3] were > 10000 nM and 27 nM, respectively.
Consider `COCCOCC(C)(C)c1cc(NC(=O)c2ccc(C3CCCC3)c(OCC3CC3)n2)on1`, for which the values for the Ki on Cannabinoid receptor 2 [1] and on Cannabinoid receptor 2 [2] were 294 nM and 12.7 nM, respectively. The EC50 at Cannabinoid receptor 1 is > 10000 nM.
Turning to `CCC(CC)(NC(=O)c1ccc(N2CC(F)(F)C2)c(OCC2CC2)n1)C(=O)NC`, the Ki is 179 nM on Cannabinoid receptor 2 [1] and 245 nM at Cannabinoid receptor 2 [2]. The compound also displayed a logD in data set [4] of 3.76. Moreover, the EC50 was > 10000 nM at Cannabinoid receptor 1 and 4.3 nM at Cannabinoid receptor 2 [3].

For orientation: Ki means a measure of affinity in units of concentration, obtained from inhibition or displacement. Higher therefore signals a looser hold on the target. Broadly, the EC50 is the concentration needed to bring the measured effect to its halfway point. For orientation: logD means lipophilicity at a set pH, counting ionised and neutral species. A lower logD goes with a more hydrophilic compound.
